Calls of active or inactive are those of the source. The rule behind the calls is not given here.
Key:
[1] = tested on: Mycobacterium tuberculosis; assay: Antimycobacterial activity against Mycobacterium tuberculosis H37Ra assessed as inhibition of microbial growth at 10 ug/ml incubated for 6 days by MABA method; assay type: functional; details: 144 h, read-out: GI
Summary of the method: (§1)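 Microplate alamar blue assay in 7H9GC medium. Compounds dissolved in DMSO at 10 mg/mL (stock), diluted to 100, 50, 25, 10, 5, 1 and 0.5 ug/mL, each in triplicate. Frozen inoculum added at final 2.5 x 10^5 CFU/mL. Bacteria-alone and medium-alone control wells. Read by colour change and fluorescence. % inhibition = (test − M bkg)/(B − M bkg) x 100, mean of two experiments. MIC50 = lowest concentration giving ≥50% inhibition.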

Mycobacterium avium [2] = assay: Antimycobacterial activity against Mycobacterium avium ATCC 25291 assessed as inhibition of microbial growth at 50 ug/ml incubated for 6 days by MABA method; assay type: functional, Mycobacterium avium subsp. avium ATCC 25291; details: ATCC 25291, 144 h, read-out: GI; summary of the method: as §1
[3] = tested on: Mycobacterium tuberculosis; assay: Antimycobacterial activity against Mycobacterium tuberculosis H37Ra assessed as inhibition of microbial growth at 0.5 ug/ml incubated for 6 days by MABA method; assay type: functional; details: 144 h, read-out: GI; summary of the method: as §1
[4] = Toxicity against human HuH7 cells after 2 days by XTT assay; assay type: cell-based, Huh-7
Summary of the method: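 Huh-7 hepatoma cells seeded at 2 x 10^4/well, allowed to attach 6–8 h, then exposed to 200, 100, 50, 10 and 1 ug/mL with a DMSO control for two days at 37 °C. Viability by XTT, 4 h at 37 °C, absorbance 450–500 nm.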

[5] = tested on: Mycobacterium tuberculosis; assay: Antimycobacterial activity against Mycobacterium tuberculosis H37Rv assessed as inhibition of microbial growth by radiometric-BACTEC assay; assay type: functional
Mycobacterium avium [6] = assay: Antimycobacterial activity against Mycobacterium avium ATCC 25291 assessed as inhibition of microbial growth at 10 ug/ml incubated for 6 days by MABA method; assay type: functional, Mycobacterium avium subsp. avium ATCC 25291; details: ATCC 25291, 144 h, read-out: GI; summary of the method: as §1
Mycobacterium avium [7] = assay: Antimycobacterial activity against Mycobacterium avium ATCC 25291 assessed as inhibition of microbial growth at 100 ug/ml incubated for 6 days by MABA method; assay type: functional, Mycobacterium avium subsp. avium ATCC 25291; details: ATCC 25291, 144 h, read-out: GI; summary of the method: as §1
[8] = tested on: Mycobacterium tuberculosis; assay: Antimycobacterial activity against Mycobacterium tuberculosis H37Ra assessed as inhibition of microbial growth at 100 ug/ml incubated for 6 days by MABA method; assay type: functional; details: 144 h, read-out: GI; summary of the method: as §1
[9] = tested on: Mycobacterium tuberculosis; assay: Antimycobacterial activity against Mycobacterium tuberculosis H37Ra assessed as inhibition of microbial growth incubated for 6 days by MABA method; assay type: functional; details: 144 h; summary of the method: as §1
[10] = Toxicity against human HuH7 cells after 2 days by [3H]thymidine incorporation assay; assay type: cell-based, Huh-7
Summary of the method: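 Huh-7 cells plated at 1 x 10^4/well and exposed in triplicate to 200, 100, 50, 10 and 1 ug/mL with a DMSO control for two days at 37 °C. Pulsed with 0.5 uCi/well [3H]-thymidine for 12–18 h, harvested onto filters, incorporation counted by liquid scintillation.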

[11] = tested on: Mycobacterium tuberculosis; assay: Antimycobacterial activity against Mycobacterium tuberculosis H37Ra assessed as inhibition of microbial growth at 5 ug/ml incubated for 6 days by MABA method; assay type: functional; details: 144 h, read-out: GI; summary of the method: as §1
[12] = tested on: Mycobacterium tuberculosis; assay: Antimycobacterial activity against Mycobacterium tuberculosis H37Ra assessed as inhibition of microbial growth at 50 ug/ml incubated for 6 days by MABA method; assay type: functional; details: 144 h, read-out: GI; summary of the method: as §1
[13] = tested on: Mycobacterium tuberculosis; assay: Potency index, ratio of MIC50 for cycloserine to MIC50 for compound against Mycobacterium tuberculosis H37Ra incubated for 6 days by MABA method; assay type: functional
Mycobacterium avium [14] = assay: Antimycobacterial activity against Mycobacterium avium ATCC 25291 assessed as inhibition of microbial growth incubated for 6 days by MABA method; assay type: functional, Mycobacterium avium subsp. avium ATCC 25291; details: ATCC 25291, 144 h; summary of the method: as §1
Mycobacterium avium [15] = assay: Antimycobacterial activity against Mycobacterium avium ATCC 25291 assessed as inhibition of microbial growth at 2 ug/ml incubated for 6 days by MABA method; assay type: functional, Mycobacterium avium subsp. avium ATCC 25291; details: ATCC 25291, 144 h, read-out: GI
[16] = tested on: Mycobacterium tuberculosis; assay: Antimycobacterial activity against Mycobacterium tuberculosis H37Rv assessed as inhibition of microbial growth at 2 ug/ml by radiometric-BACTEC assay; assay type: functional, organism-based
Mycobacterium avium [17] = assay: Antimycobacterial activity against Mycobacterium avium ATCC 25291 assessed as inhibition of microbial growth at 0.5 to 100 ug/ml incubated for 6 days by MABA method; assay type: functional, Mycobacterium avium subsp. avium ATCC 25291; summary of the method: as §1
[18] = tested on: Mycobacterium tuberculosis; assay: Antimycobacterial activity against Mycobacterium tuberculosis H37Ra assessed as inhibition of microbial growth at 0.5 to 100 ug/ml incubated for 6 days by MABA method; assay type: functional; summary of the method: as §1
[19] = tested on: Mycobacterium tuberculosis; assay: Antimycobacterial activity against Mycobacterium tuberculosis H37Ra assessed as inhibition of microbial growth at 0.1 ug/ml incubated for 6 days by MABA method; assay type: functional; details: 144 h, read-out: GI
[20] = tested on: Mycobacterium tuberculosis; assay: Antimycobacterial activity against Mycobacterium tuberculosis H37Rv assessed as inhibition of microbial growth at 1 ug/ml by radiometric-BACTEC assay; assay type: functional; details: read-out: GI
[21] = tested on: Mycobacterium tuberculosis; assay: Antimycobacterial activity against Mycobacterium tuberculosis H37Ra assessed as inhibition of microbial growth at 15 to 20 ug/ml incubated for 6 days by MABA method; assay type: functional

SMILES | CC50 at 48 h [4] | inhibition of growth at 100 µg/mL (Mycobacterium avium [7]) | inhibition of growth at 100 µg/mL [8] | MIC50 [9] | CC50 at 48 h [10] | inhibition of growth at 50 µg/mL [12] | growth inhibition (GI) (Mycobacterium avium [17]) | other results
O=c1[nH]c(=S)c(CO)cn1[C@@H]1O[C@H](CO)[C@@H](O)[C@@H]1O | > 100 µg/mL | 73% | 100% | 0.5 µg/mL | > 100 µg/mL | 100% |  | inhibition of growth at 10 µg/mL [1]: 90%; inhibition of growth at 50 µg/mL (Mycobacterium avium [2]): 58%; inhibition of growth at 0.5 µg/mL [3]: 50%; MIC50 [5]: 1 µg/mL; inhibition of growth at 10 µg/mL (Mycobacterium avium [6]): 50%; inhibition of growth at 5 µg/mL [11]: 70%; Ratio [13]: 10; MIC50 (Mycobacterium avium [14]): 10 µg/mL
CCc1cn([C@@H]2O[C@H](CO)[C@@H](O)[C@@H]2F)c(=O)[nH]c1=S | > 100 µg/mL | 35% | 60% | 50 µg/mL | > 100 µg/mL | 50% |  | inhibition of growth at 50 µg/mL (Mycobacterium avium [2]): 25%
CO[C@H]1/C=C/O[C@@]2(C)Oc3c(C)c(O)c4c(O)c(c(/C=N/N5CCN(C)CC5)c(O)c4c3C2=O)NC(=O)/C(C)=C\C=C\[C@H](C)[C@H](O)[C@@H](C)[C@@H](O)[C@@H](C)[C@H](OC(C)=O)[C@@H]1C [RIFAMPIN] |  |  |  |  |  |  |  | inhibition of growth at 0.5 µg/mL [3]: 100%; inhibition of growth at 2 µg/mL (Mycobacterium avium [15]): 90%; growth inhibition (GI) [16]: inactive
CCc1cn([C@@H]2O[C@H](CO)C[C@@H]2F)c(=O)[nH]c1=O | > 100 µg/mL | 25% | 25% |  | > 100 µg/mL |  |  | 
CCc1cn([C@@H]2O[C@H](CO)[C@@H](Br)[C@@H]2F)c(=O)[nH]c1=O | > 100 µg/mL |  | 78% | 5 µg/mL | > 100 µg/mL | 65% | 0% | inhibition of growth at 10 µg/mL [1]: 56%; inhibition of growth at 5 µg/mL [11]: 50%
CC[C@H]1OC(=O)[C@H](C)[C@@H](O[C@H]2C[C@@](C)(OC)[C@@H](O)[C@H](C)O2)[C@H](C)[C@@H](O[C@@H]2O[C@H](C)C[C@H](N(C)C)[C@H]2O)[C@](C)(OC)C[C@@H](C)C(=O)[C@H](C)[C@@H](O)[C@]1(C)O [CLARITHROMYCIN] |  |  |  |  |  |  |  | inhibition of growth at 2 µg/mL (Mycobacterium avium [15]): 100%
CCc1cn([C@@H]2O[C@H](COC(C)=O)[C@@H](OC(C)=O)[C@@H]2F)c(=O)[nH]c1=O | > 100 µg/mL | 35% | 68% |  | > 100 µg/mL | 55% |  | 
COCc1cn([C@@H]2O[C@H](CO)[C@@H](O)[C@@H]2O)c(=O)nc1N | > 100 µg/mL | 20% | 80% |  | > 100 µg/mL | 60% |  | inhibition of growth at 10 µg/mL [1]: 50%
O=c1[nH]c(=O)n([C@@H]2O[C@H](CO)[C@@H](O)[C@@H]2O)cc1CO | > 100 µg/mL |  |  |  | > 100 µg/mL |  | 0% | growth inhibition (GI) [18]: 0%
CCc1cn2c(nc1=O)O[C@@H]1[C@H](F)[C@H]2O[C@@H]1CO | > 100 µg/mL | 50% | 25% |  | > 100 µg/mL | 25% |  | inhibition of growth at 50 µg/mL (Mycobacterium avium [2]): 25%
NNC(=O)c1ccncc1 [ISONIAZID] |  |  |  |  |  |  |  | inhibition of growth at 0.1 µg/mL [19]: 10%; inhibition of growth at 1 µg/mL [20]: 100%
CCc1cn([C@@H]2O[C@H](CO)[C@@H](N=[N+]=[N-])[C@@H]2F)c(=O)[nH]c1=O | > 100 µg/mL |  |  |  | > 100 µg/mL |  | 0% | growth inhibition (GI) [18]: 0%
CCc1cn([C@@H]2O[C@H](CO)[C@@H](O)[C@@H]2F)c(=O)nc1N | > 100 µg/mL |  | 50% | 100 µg/mL | > 100 µg/mL |  | 0% | 
N[C@@H]1CONC1=O [CYCLOSERINE] |  |  | 100% | 5 µg/mL |  | 100% |  | inhibition of growth at 10 µg/mL [1]: 60%; inhibition of growth at 5 µg/mL [11]: 50%; growth inhibition (GI) [21]: 80%
CCc1cn([C@H]2O[C@@H](CO)[C@H](O)[C@H]2F)c(=O)[nH]c1=O (single isomer, unassigned) | > 100 µg/mL |  |  |  | > 100 µg/mL |  | 0% | growth inhibition (GI) [18]: 0%
